Laboratory results from ChEMBL document CHEMBL1133591, “Potent derivatives of glucagon-like peptide-1 with pharmacokinetic properties suitable for once daily administration” (J Med Chem, 2000).
Numbered stars: 1 amine (or outer) side, 2 acyl side, 3 side chain; on linkers, the order of the positions; unused ones are H or OH. Square brackets hold non-standard residues; d marks the D form. Side chains are listed from the residue outwards. Peptide text beside a SMILES is read from it. * marks the point of attachment. ξ: configuration not given here. ξγGlu = O=C(O)C(CCC(=O)[*:2])N[*:1]; Palmitoyl = CCCCCCCCCCCCCCCC(=O)*; X1 = CCCCCCCCCC(CCCCC(=O)*)C(=O)O; ξK = NCCCCC(N)C(=O)O

Legend:
[1] = Plasma half life was determined in pigs; type: ADME, organism-based, Sus scrofa; conditions: pig
Outline: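 Landrace × Duroc × Yorkshire pigs, 25–50 kg, two per compound; single sc dose, 0.5 nmol/kg for analogues, 15 nmol/kg for GLP-1. Jugular catheter blood at 0–72 h, extra early samples for GLP-1; EDTA/aprotinin/bacitracin-stabilized plasma. Unextracted plasma assayed by N-terminal-specific GLP-1 radioimmunoassay against spiked pig-plasma calibrators; half-life calculated per pig, reported as mean ± SD.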

[2] = biological target: Glucagon-like peptide 1 receptor (Homo sapiens, UniProt P43220); assay: Potency measured using recombinant human GLP-1 receptor expressed in Baby Hamster Kidney (BHK)cells; type: cell-based
Chain of Glucagon-like peptide 1 receptor (P43220 whole entry): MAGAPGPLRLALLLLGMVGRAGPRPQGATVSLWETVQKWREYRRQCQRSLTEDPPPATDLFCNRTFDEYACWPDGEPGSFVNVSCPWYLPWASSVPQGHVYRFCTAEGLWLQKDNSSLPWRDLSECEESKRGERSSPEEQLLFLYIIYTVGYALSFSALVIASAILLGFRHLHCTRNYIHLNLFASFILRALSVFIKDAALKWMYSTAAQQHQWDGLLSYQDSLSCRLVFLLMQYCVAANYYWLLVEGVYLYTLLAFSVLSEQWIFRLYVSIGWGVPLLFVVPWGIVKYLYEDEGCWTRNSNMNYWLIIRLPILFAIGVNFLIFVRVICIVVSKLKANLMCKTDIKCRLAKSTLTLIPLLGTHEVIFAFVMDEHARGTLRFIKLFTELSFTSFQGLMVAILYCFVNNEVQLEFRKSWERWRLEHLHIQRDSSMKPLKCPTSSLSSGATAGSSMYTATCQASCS

SMILES | half-life [1] | EC50 [2]
CCCCCCCCCCCCCCCC(=O)NC(CCC(=O)NCCCC[C@H](NC(=O)CNC(=O)[C@H](CCC(=O)O)NC(=O)[C@H](CC(C)C)NC(=O)[C@H](Cc1ccc(O)cc1)NC(=O)[C@H](CO)NC(=O)[C@H](CO)NC(=O)[C@@H](NC(=O)[C@H](CC(=O)O)NC(=O)[C@H](CO)NC(=O)[C@@H](NC(=O)[C@H](Cc1ccccc1)NC(=O)[C@@H](NC(=O)CNC(=O)[C@H](CCC(=O)O)NC(=O)[C@H](C)NC(=O)[C@@H](N)Cc1c[nH]cn1)[C@@H](C)O)[C@@H](C)O)C(C)C)C(=O)N[C@@H](C)C(=O)N[C@@H](C)C(=O)N[C@@H](CCCN=C(N)N)C(=O)N[C@@H](CCC(=O)O)C(=O)N[C@@H](Cc1ccccc1)C(=O)N[C@H](C(=O)N[C@@H](C)C(=O)N[C@@H](Cc1c[nH]c2ccccc12)C(=O)N[C@@H](CC(C)C)C(=O)N[C@H](C(=O)N[C@@H](CCCN=C(N)N)C(=O)NCC(=O)N[C@@H](CCCN=C(N)N)C(=O)NCC(=O)O)C(C)C)[C@@H](C)CC)C(=O)O (stereo partly drawn) (H-HAEGTFTSDVSSYLEGK([ξγGlu-Palmitoyl])AAREFIAWLVRGRG-OH) | 20 h | 30.1 pM
CCCCCCCCCC(CCCCC(=O)NCCCC[C@H](NC(=O)CNC(=O)[C@H](CCCN=C(N)N)NC(=O)[C@@H](NC(=O)[C@H](CC(C)C)NC(=O)[C@H](Cc1c[nH]c2ccccc12)NC(=O)[C@H](C)NC(=O)[C@@H](NC(=O)[C@H](Cc1ccccc1)NC(=O)[C@H](CCC(=O)O)NC(=O)[C@H](CCCN=C(N)N)NC(=O)[C@H](C)NC(=O)[C@H](C)NC(=O)[C@H](CCC(N)=O)NC(=O)CNC(=O)[C@H](CCC(=O)O)NC(=O)[C@H](CC(C)C)NC(=O)[C@H](Cc1ccc(O)cc1)NC(=O)[C@H](CO)NC(=O)[C@H](CO)NC(=O)[C@@H](NC(=O)[C@H](CC(=O)O)NC(=O)[C@H](CO)NC(=O)[C@@H](NC(=O)[C@H](Cc1ccccc1)NC(=O)[C@@H](NC(=O)CNC(=O)[C@H](CCC(=O)O)NC(=O)[C@H](C)NC(=O)[C@@H](N)Cc1c[nH]cn1)[C@@H](C)O)[C@@H](C)O)C(C)C)[C@@H](C)CC)C(C)C)C(=O)NCC(=O)O)C(=O)O (stereo partly drawn) (H-HAEGTFTSDVSSYLEGQAAREFIAWLVRGK(X1)G-OH) | 13 h | 7.89 pM
CCCCCCCCCCCCCCCC(=O)NC(CCC(=O)NCCCC[C@H](NC(=O)CNC(=O)[C@H](CCCN=C(N)N)NC(=O)[C@@H](NC(=O)[C@H](CC(C)C)NC(=O)[C@H](Cc1c[nH]c2ccccc12)NC(=O)[C@H](C)NC(=O)[C@@H](NC(=O)[C@H](Cc1ccccc1)NC(=O)[C@H](CCC(=O)O)NC(=O)[C@H](CCCN=C(N)N)NC(=O)[C@H](C)NC(=O)[C@H](C)NC(=O)[C@H](CCC(N)=O)NC(=O)CNC(=O)[C@H](CCC(=O)O)NC(=O)[C@H](CC(C)C)NC(=O)[C@H](Cc1ccc(O)cc1)NC(=O)[C@H](CO)NC(=O)[C@H](CO)NC(=O)[C@@H](NC(=O)[C@H](CC(=O)O)NC(=O)[C@H](CO)NC(=O)[C@@H](NC(=O)[C@H](Cc1ccccc1)NC(=O)[C@@H](NC(=O)CNC(=O)[C@H](CCC(=O)O)NC(=O)[C@H](C)NC(=O)[C@@H](N)Cc1c[nH]cn1)[C@@H](C)O)[C@@H](C)O)C(C)C)[C@@H](C)CC)C(C)C)C(=O)NCC(=O)O)C(=O)O (stereo partly drawn) (H-HAEGTFTSDVSSYLEGQAAREFIAWLVRGK([ξγGlu-Palmitoyl])G-OH) | 12 h | 36.4 pM
CCCCCCCCCCCCCCCC(=O)NC(CCC(=O)NCCCCC(NC(=O)[C@H](CCC(=O)O)NC(=O)[C@H](CCCN=C(N)N)NC(=O)CNC(=O)[C@H](CCCN=C(N)N)NC(=O)[C@@H](NC(=O)[C@H](CC(C)C)NC(=O)[C@H](Cc1c[nH]c2ccccc12)NC(=O)[C@H](C)NC(=O)[C@@H](NC(=O)[C@H](Cc1ccccc1)NC(=O)[C@H](CCC(=O)O)NC(=O)[C@H](CCCN=C(N)N)NC(=O)[C@H](C)NC(=O)[C@H](C)NC(=O)[C@H](CCC(N)=O)NC(=O)CNC(=O)[C@H](CCC(=O)O)NC(=O)[C@H](CC(C)C)NC(=O)[C@H](Cc1ccc(O)cc1)NC(=O)[C@H](CO)NC(=O)[C@H](CO)NC(=O)[C@@H](NC(=O)[C@H](CC(=O)O)NC(=O)[C@H](CO)NC(=O)[C@@H](NC(=O)[C@H](Cc1ccccc1)NC(=O)[C@@H](NC(=O)CNC(=O)[C@H](CCC(=O)O)NC(=O)CNC(=O)[C@@H](N)Cc1c[nH]cn1)[C@@H](C)O)[C@@H](C)O)C(C)C)[C@@H](C)CC)C(C)C)C(=O)O)C(=O)O (stereo partly drawn) (H-HGEGTFTSDVSSYLEGQAAREFIAWLVRGRE[ξK]([ξγGlu-Palmitoyl])-OH) | 11 h | 135 pM
